Assay results reported in ChEMBL document CHEMBL4619772 (J Med Chem, 2020).

Legend:
A549 [1] = assay: Inhibition of pseudotyped HIV/EBOV GP infected in human A549 cells assessed as reduction in virus entry at 12.5 uM measured after 48 hrs by luciferase reporter gene assay relative to control; type: cell-based; conditions: Ebolavirus
Outline: (§1)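 Low-passage A549 cells are infected with HIV-based pseudovirions carrying EBOV or MARV GP and a luciferase reporter, with or without compound at 12.5 μM. […] Toremifene is the positive control.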

A549 [2] = assay: Inhibition of pseudotyped HIV/MARV GP infected in human A549 cells assessed as reduction in virus entry at 12.5 uM measured after 48 hrs by luciferase reporter gene assay relative to control; type: cell-based; conditions: Marburgvirus; outline: as §1
[3] = Selectivity index, ratio of CC50 for human A549 cells to EC50 for HIV/EBOV-GP infected in human A549 cells; type: toxicity, cell-based; conditions: read-out: Ratio CC50/EC50
Outline: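 Ratio CC50/EC50. CC50 is A549 cytotoxicity by CellTiter 96 aqueous nonradioactive cell proliferation assay.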

[4] = Inhibition of pseudotyped HIV/EBOV GP infected in human A549 cells assessed as reduction in virus entry measured after 48 hrs by luciferase reporter gene assay; type: cell-based, Ebolavirus; conditions: Orthoebolavirus, A549, 48 h
[5] = Inhibition of pseudotyped HIV/MARV GP infected in human A549 cells assessed as reduction in virus entry measured after 48 hrs by luciferase reporter gene assay; type: cell-based, Marburgvirus; conditions: Orthomarburgvirus, A549, 48 h
Zaire ebolavirus = assay: Antiviral activity against Ebola virus 1976 Mayinga infected in human HeLa cells pretreated for 1 hr followed by virus infection measured after 24 hrs by Hoechst staining-based immunofluorescence assay; type: functional, organism-based
Marburgvirus = assay: Antiviral activity against Marburg virus Lake Victoria, 2005 Angola infected in human HeLa cells pretreated for 1 hr followed by virus infection measured after 24 hrs by Hoechst staining-based immunofluorescence assay; type: functional, organism-based, Lake Victoria marburgvirus; conditions: Orthomarburgvirus, Angola2005, HeLa
[6] = Metabolic stability in Sprague-Dawley rat pooled plasma assessed as parent compound remaining at 20 uM after 60 mins by HPLC analysis; type: ADME, cell-free; conditions: read-out: Stability
Outline: (§2)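 Stability is reported as % of compound remaining after 60 min incubation in plasma or liver microsomes, relative to t0.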

[7] = Metabolic stability in human pooled plasma assessed as parent compound remaining at 20 uM after 60 mins by HPLC analysis; type: ADME, cell-free; conditions: read-out: Stability; outline: as §2
[8] = Metabolic stability in human liver microsomes assessed as parent compound remaining after 60 mins in presence of NADPH by HPLC analysis; type: ADME, Microsome; conditions: read-out: Stability; outline: as §2
[9] = Selectivity index, ratio of CC50 for human HeLa cells to EC50 for Ebola virus 1976 Mayinga in human HeLa cells; type: toxicity, cell-based; conditions: read-out: Ratio CC50/EC50
[10] = Metabolic stability in Fischer F344 rat liver microsomes assessed as parent compound remaining after 60 mins in presence of NADPH by HPLC analysis; type: ADME, Microsome; conditions: read-out: Stability; outline: as §2

Structure (SMILES)	inhibition (A549 [1])	inhibition (A549 [2])	selectivity ratio [3]	EC50 [4]	EC50 [5]	further results
CNS(=O)(=O)c1ccc(NC(=O)c2ccc(CN3CCCCC3)cc2)cc1	0%	3.3%	–	–	–	–
O=C(c1ccc(CN2CCCCC2)cc1)N1CCc2ccc(Cl)cc21	81.5%	42.4%	14	2220 nM	2310 nM	–
O=C(NCCC1CCCCC1)c1ccc(CN2CCCCC2)cc1	90.9%	27.3%	25	2320 nM	7740 nM	–
COC(=O)c1ccc(NC(=O)c2cccc(CN3CCCCC3)c2)cc1	13%	5.9%	–	–	–	–
CC(c1ccc(C(=O)NCCOC2CCCCC2)cc1)N1CCCCC1 (stereo not given)	52.4%	42.5%	–	–	–	–
O=C(Nc1ccc(C2CC2)cc1)c1ccc(CN2CCCCC2)cc1	74.3%	66.2%	22	4570 nM	2650 nM	–
CN(C)CCOc1ccc(/C(=C(/CCCl)c2ccccc2)c2ccccc2)cc1 [TOREMIFENE]	–	–	–	90 nM	–	EC50 (Zaire ebolavirus): 670 nM; EC50 (Marburgvirus): 3250 nM
COC(=O)c1ccc(NC(=O)c2ccc(CN3CCCCC3)s2)cc1	33.8%	27.2%	–	–	–	–
CC(c1ccc(C(=O)Nc2ccc(C3CCCCC3)cc2)cc1)N1CCCCC1 (stereo not given)	99.3%	88.9%	390	330 nM	850 nM	remaining at 1 h, 20 µM [6]: 82%; EC50 (Zaire ebolavirus): 1800 nM; remaining at 1 h, 20 µM [7]: 88%; remaining at 1 h [8]: 31%; selectivity ratio [9]: 54; EC50 (Marburgvirus): 5560 nM; remaining at 1 h [10]: 24%
CS(=O)(=O)c1ccc(NC(=O)c2ccc(CN3CCCCC3)cc2)cc1	0%	17.4%	–	–	–	–
CC(c1ccc(C(=O)N2CCc3ccc(C(F)(F)F)cc32)cc1)N1CCCCC1 (stereo not given)	95.6%	76.9%	21	1560 nM	1730 nM	–
CC(c1ccc(C(=O)NCC2COC3(CCCCC3)O2)cc1)N1CCCCC1 (stereo not given)	56%	37.2%	–	–	–	–
O=C(c1ccc(CN2CCCCC2)cc1)N1CCc2cc(C(F)(F)F)ccc21	56.4%	49.6%	–	–	–	–
O=C(NCC1CCC(F)(F)CC1)c1ccc(CN2CCCCC2)cc1	42.9%	23%	–	–	–	–
CC(C)c1ccc(NC(=O)c2ccc(CN3CCCCC3)cc2)cc1	93.1%	67.5%	10	2870 nM	2100 nM	–
CS(=O)(=O)Nc1ccc(NC(=O)c2ccc(CN3CCCCC3)cc2)cc1	3.91%	6.81%	–	–	–	–
CC1(C)CN(C(=O)c2ccc(CN3CCCCC3)cc2)c2ccccc21	87.3%	21.4%	33	2220 nM	2900 nM	–
COC(=O)c1cccc(NC(=O)c2ccc(CN3CCCCC3)cc2)c1	0%	0%	–	–	–	–
N#Cc1ccc(NC(=O)c2ccc(CN3CCCCC3)cc2)cc1	0%	12.4%	–	–	–	–
O=C(Nc1cccc(C(F)(F)F)c1)c1ccc(CN2CCCCC2)cc1	82.2%	57.5%	15	2970 nM	1410 nM	–
O=C(O)c1ccc(NC(=O)c2ccc(CN3CCCCC3)cc2)cc1	3.12%	10.3%	–	–	–	–

Structure (SMILES)	inhibition (A549 [1])	inhibition (A549 [2])	selectivity ratio [3]	EC50 [4]	EC50 [5]	further results
CC(c1ccc(C(=O)N2CC(C(C)(C)C)c3ccccc32)cc1)N1CCCCC1 (stereo not given)	99.9%	92.8%	224	160 nM	3180 nM	remaining at 1 h, 20 µM [6]: 2%; EC50 (Zaire ebolavirus): 870 nM; remaining at 1 h, 20 µM [7]: 88%; remaining at 1 h [8]: 2%; selectivity ratio [9]: 137; EC50 (Marburgvirus): 6320 nM; remaining at 1 h [10]: 0%
O=C(c1ccc(CN2CCCCC2)cc1)n1ccc2ccc(C(F)(F)F)cc21	0%	0%	–	–	–	–
COC(=O)c1ccc(NC(=O)c2ccc(CN3CCN(C)CC3)cc2)cc1	29.4%	30.3%	–	–	–	–
COC(=O)c1ccc2c(c1)CCN2C(=O)c1ccc(CN2CCCCC2)cc1	41.7%	51.2%	–	–	–	–
COC(=O)c1ccc2c(c1)CCCN2C(=O)c1ccc(CN2CCCCC2)cc1	25.1%	0%	–	–	–	–
N#CC(c1ccc(NC(=O)c2ccc(CN3CCCCC3)cc2)cc1)C1CCCC1 (stereo not given)	96.8%	94%	99	730 nM	1630 nM	–
O=C(c1ccc(CN2CCCCC2)cc1)N1CCc2ccc(C(F)(F)F)cc21	83.7%	59.2%	38	1680 nM	1460 nM	remaining at 1 h, 20 µM [6]: 0%; EC50 (Zaire ebolavirus): 3220 nM; remaining at 1 h, 20 µM [7]: 85%; remaining at 1 h [8]: 31%; selectivity ratio [9]: 39; EC50 (Marburgvirus): 8170 nM; remaining at 1 h [10]: 0%
O=C(Nc1ccc(C2CCCCC2)cc1)c1ccc(CN2CCCCC2)cc1	98.1%	73.4%	101	990 nM	960 nM	–
O=C(Nc1ccc(Cl)c(C(F)(F)F)c1)c1ccc(CN2CCCCC2)cc1	99.6%	98.2%	7	1520 nM	1240 nM	–
COC(=O)c1ccc(NC(=O)c2ccc(CN3CCOCC3)cc2)cc1	57.2%	68.8%	–	–	–	–
O=C(Nc1ccc(C(F)(F)F)c(Cl)c1)c1ccc(CN2CCCCC2)cc1	99.7%	98.5%	9	2340 nM	2050 nM	–
O=C(Nc1ccc(N2CCC(F)(F)CC2)cc1)c1ccc(CN2CCCCC2)cc1	99.7%	88.8%	69	820 nM	1880 nM	–
O=C(Nc1ccc(C2CCCCC2)cc1)c1ccc(CN2CCCCC2)c(F)c1	96.1%	71%	382	380 nM	1330 nM	remaining at 1 h, 20 µM [6]: 86%; EC50 (Zaire ebolavirus): 1040 nM; remaining at 1 h, 20 µM [7]: 87%; remaining at 1 h [8]: 28%; selectivity ratio [9]: 128; EC50 (Marburgvirus): 16600 nM; remaining at 1 h [10]: 23%
O=C(Nc1ccc(C(F)(F)F)nc1)c1ccc(CN2CCCCC2)cc1	5.4%	9.4%	–	–	–	–
COC(=O)c1ccc(NC(=O)c2ccc(C(=O)N3CCCCC3)cc2)cc1	12.9%	0%	–	–	–	–
COC(=O)c1ccc2c(c1)CCN2C(=O)c1ccc(CN2CCCCC2)s1	38.9%	0%	–	–	–	–
O=C(c1ccc(CN2CCCCC2)cc1)N1CCc2ccc(F)cc21	20.1%	13.5%	–	–	–	–
O=C(Nc1ccc(C(F)(F)F)cc1)c1ccc(CN2CCCCC2)s1	80.2%	70%	9	5600 nM	3650 nM	–
O=C(c1ccc(CN2CCCCC2)cc1)N1CC2(CC2)c2ccccc21	74.5%	34.4%	–	–	–	–
O=C(Nc1ccc(C(F)(F)F)cc1)c1ccc(CN2CCCCC2)cc1	89.9%	79.3%	9	3870 nM	5700 nM	–
